PG9 Ab binder: binds the HIV-1 gp120 antibody PG9; AID 624416; TR-FRET gp120-PG9 antibody binding; 0.43% of 360,000 active; inhibition, % at 6.7 µM; in the data active = inhibition above about 8.5%
NR1D1 modulator: modulators of human Rev-erb alpha DNA binding | Rev-erbα–FITC-DNA binding, fluorescence polarization, 90 min | 0.79% of 370,000 active | activity, % at 10 µM | AID 1259318 | P20393;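 active = activity above about 14%, limit read from the data; passing the limit was not always enough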;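 also: 0% = DMSO wells with 35 nM protein and 100% = DMSO wells with 750 nM protein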
Target sequence (P20393 whole entry, looked up): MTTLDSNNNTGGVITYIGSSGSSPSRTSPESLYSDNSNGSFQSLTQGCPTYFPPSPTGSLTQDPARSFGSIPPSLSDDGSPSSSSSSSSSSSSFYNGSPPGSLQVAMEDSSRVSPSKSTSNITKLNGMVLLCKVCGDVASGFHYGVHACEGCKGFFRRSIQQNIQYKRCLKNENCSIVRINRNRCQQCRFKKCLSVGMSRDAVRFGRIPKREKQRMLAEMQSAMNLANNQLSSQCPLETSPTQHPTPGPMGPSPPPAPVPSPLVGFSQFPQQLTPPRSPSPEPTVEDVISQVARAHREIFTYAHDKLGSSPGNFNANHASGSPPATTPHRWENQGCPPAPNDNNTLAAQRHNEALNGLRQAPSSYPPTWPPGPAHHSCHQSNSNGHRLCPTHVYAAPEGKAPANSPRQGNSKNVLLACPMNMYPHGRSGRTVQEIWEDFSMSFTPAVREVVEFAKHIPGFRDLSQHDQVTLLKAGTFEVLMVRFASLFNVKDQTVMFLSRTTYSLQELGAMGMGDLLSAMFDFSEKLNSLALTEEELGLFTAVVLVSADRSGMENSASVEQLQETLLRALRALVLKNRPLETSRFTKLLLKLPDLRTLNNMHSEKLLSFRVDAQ
hiPSC survival: enhancers of human iPSC single-cell survival; hiPSC single-cell survival, ATPlite luminescence; 100% = ROCK inhibitor wells, 0% = DMSO; survival enhancement, % at 20 µM; 0.044% of 360,000 active; in the data active = survival enhancement above about 18%;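 also: cells exposed to compounds for 16 hours before the ATP read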
H9c2 TAG inh: reduces triacylglycerol accumulation in H9c2 cells. Nile Red lipid (TAG) fluorescence; cells loaded with 200 µM oleic acid. inhibition, % at 12.5 µM. 0.66% of 230,000 active;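 active = pattern-corrected inhibition of lipid staining of at least 50% with the nuclear-stain viability signal not falling by more than 50%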;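 also: 0% = DMSO wells and 100% = triacsin C control wells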
MIN6 prolif: inducers of beta-cell replication in MIN6 cells. proliferation, % at 10 µM. 0.29% of 330,000 active. MIN6 cells proliferation, ATPlite luminescence, 48 h; cells starved in 0.2% serum; 100% = growth in 10% serum;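 active = compounds whose signal lies at least 3.5 SD above the mean of all wells on their plate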;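 also: 0% = DMSO-treated cells in low-serum medium and 100% = 10% serum control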
T cruzi repl: T. cruzi replication inhibition. T. cruzi beta-gal in NIH3T3, luminescence, 90 h. inhibition, % (concentration not given with the values). 1.4% of 300,000 active;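 active = mean inhibition across valid replicates above about 55%, limit read from the data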;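 also: signal also drops with host cell toxicity which is not excluded here; 0% = plate median of DMSO wells and 100% = zero luminescence signal; higher percent means less beta-gal luminescence so fewer parasites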
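Assay system: NIH/3T3 host cells with β-galactosidase reporter T. cruzi; input: 5,000 host fibroblasts per well; compound: single 50 nL compound addition per well in DMSO; timing: ≥90 h infection period, 3 h prior cell attachment; measured by: GalScreen β-gal luminescence, detergent lysis, 60 min; evaluation: percent inhibition of parasite-derived β-gal signal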
Numbers without * were called inactive; u = inconclusive; x = no result shown. The list is not random: actives were taken first. Their share in the collection is about 2.9%.

SMILES | PG9 Ab binder | NR1D1 modulator | hiPSC survival | H9c2 TAG inh | MIN6 prolif | T cruzi repl
CN1c2ccc([N+](=O)[O-])cc2CC2(C(=O)NC(=O)N(c3ccccc3)C2=O)C1c1ccccc1 (stereo not drawn) | -3 | -1 | 2 | 16 | -3 | 72*
O=C(NCC(c1cccnc1)N1CCN(c2ccccc2F)CC1)Oc1ccccc1 (stereo not drawn) | 2 | -5 | 0 | -3 | 0 | 65*
CCC(C)C(=O)N[C@@H](c1ccccc1)[C@@H](O)C(=O)O[C@H]1C[C@@]2(O)[C@@H](OC(=O)c3ccccc3)C3[C@](C)(C(=O)[C@H](OC(C)=O)C(=C1C)C2(C)C)[C@@H](O)C[C@H]1OC[C@@]31OC(C)=O (stereo partly drawn) | 2 | -1 | 0 | x | 1 | 57*
CCCCC(CC)CNCC(O)c1ccccc1 (stereo not drawn) | 1 | -1 | -1 | 25 | -2 | 78*
O=C(c1cccn2c(=O)c3cc(Cl)ccc3nc12)N1CCC2(CC1)OCCO2 | 1 | 2 | -1 | x | 5 | 3
CCCC(CCC)C(=O)OC[N+](C)(C)CCOC(=O)C(O)(c1ccccc1)C1CCCC1 (stereo not drawn) | 0 | -7 | 0 | x | -1 | 55*
CCN1CCN(c2ccc(NC(C)=O)cc2Cl)CC1 | 1 | 7 | -3 | x | 0 | 15
CC(=O)O[C@@]12CO[C@@H]1C[C@@H](O)[C@@]1(C)C(=O)[C@H](O)C3=C(C)[C@@H](OC(=O)[C@H](O)[C@@H](NC(=O)c4ccccc4)c4ccccc4)C[C@@](O)([C@@H](OC(=O)c4ccccc4)C12)C3(C)C (stereo partly drawn) | 0 | 1 | -1 | x | -3 | 71*
CC(=NCCN1CCOCC1)c1c(O)n(C2CCCCC2)c(=O)[nH]c1=O | 3 | 1 | -1 | x | 2 | u
COc1ccc(N2CCN(C(CNC(=O)Oc3ccccc3)c3cccnc3)CC2)cc1 (stereo not drawn) | -5 | -2 | 1 | x | -2 | 62*
C/C=C(\C)C(=O)N[C@@H](c1ccccc1)[C@@H](O)C(=O)O[C@H]1C[C@@]2(O)[C@@H](OC(=O)c3ccccc3)C3[C@](C)(C(=O)[C@H](OC(C)=O)C(=C1C)C2(C)C)[C@H](O)C[C@H]1OC[C@@]31OC(C)=O (stereo partly drawn) | -1 | -2 | -1 | x | -3 | 56*
COc1ccc(N2C(=O)CC(N3CC=C(c4ccccc4)CC3)C2=O)cc1 (stereo not drawn) | 0 | 2 | 5 | 3 | -1 | 3
C[C@H]1C[C@@H](C)C(=O)[C@@H]([C@H](O)CC2CC(=O)NC(=O)C2)C1 | 1 | 4 | -1 | x | -5 | 58*
C=C(C)[C@@]12OC3(c4ccccc4)O[C@@H]1C1[C@@H]4O[C@]4(CO)[C@@H](O)[C@]4(O)C(=O)C(C)=C[C@H]4[C@@]1(O3)[C@H](C)[C@H]2OC(=O)/C=C/C=C/c1ccccc1 (stereo partly drawn) | x | x | 42* | x | -6 | 57*
COc1cc2occc2c2oc(=O)ccc12 | -1 | -1 | 0 | x | -1 | -12
COc1ccc(N2CCN(CCc3ccncc3)CC2)cc1 | -3 | 8 | 1 | x | -2 | 10
CC(C)(C)C(=O)OC[N+](C)(C)CCOC(=O)C(O)(c1ccccc1)C1CCCC1 (stereo not drawn) | 0 | -6 | 1 | -2 | 0 | 4
COc1cccc(CCNCc2cccc(C(F)(F)F)c2)c1 | 0 | -1 | -1 | -4 | 4 | 64*

Screening results (PubChem)
